Only some compounds are listed: those with a hit (about 1.2% of all), similar ones and a draw of the others.
NSD2 HMT inh: inhibitors of human histone methyltransferase NSD2 | O96028 | NSD2 peptide methylation, AlphaScreen, 120 min | inhibition, % at 12.5 µM | 310,000 compounds, 0.54% hits | AID 743445; in the data active means inhibition above about 50%
RAD54 branch: inhibitors of human RAD54 branch migration | Q92698 | RAD54 Holliday junction branch migration, FAM/BHQ fluorescence | inhibition, % at 10.4 µM | 360,000 compounds, 0.14% hits;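 active means mean normalized replicate activity at least 40 and at least half of replicates scoring 40 or more; inconclusive means only one of the two criteria met; inactive means mean below 40 and under half of replicates reaching 40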;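 further: 0% = median of neutral control wells and 100% = median of positive control wells; inhibitors cause a drop in the FAM fluorescence signal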
AF4-AF9 inh: MLL-AF4/AF9 protein interaction inhibition | P42568 | AlphaScreen, biotin-AF4 peptide binding to FLAG-AF9 | inhibition, % at 10 µM | 350,000 compounds, 0.47% hits | AID 651704;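 active means every replicate reaching a set inhibition limit, whatever the replicate mean, cut at about 25% in these data; inconclusive means mean inhibition reaches that limit but some replicates miss it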;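 further: 0% = plate neutral control median and 100% = total signal loss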
Target sequence (P42568 whole entry, looked up): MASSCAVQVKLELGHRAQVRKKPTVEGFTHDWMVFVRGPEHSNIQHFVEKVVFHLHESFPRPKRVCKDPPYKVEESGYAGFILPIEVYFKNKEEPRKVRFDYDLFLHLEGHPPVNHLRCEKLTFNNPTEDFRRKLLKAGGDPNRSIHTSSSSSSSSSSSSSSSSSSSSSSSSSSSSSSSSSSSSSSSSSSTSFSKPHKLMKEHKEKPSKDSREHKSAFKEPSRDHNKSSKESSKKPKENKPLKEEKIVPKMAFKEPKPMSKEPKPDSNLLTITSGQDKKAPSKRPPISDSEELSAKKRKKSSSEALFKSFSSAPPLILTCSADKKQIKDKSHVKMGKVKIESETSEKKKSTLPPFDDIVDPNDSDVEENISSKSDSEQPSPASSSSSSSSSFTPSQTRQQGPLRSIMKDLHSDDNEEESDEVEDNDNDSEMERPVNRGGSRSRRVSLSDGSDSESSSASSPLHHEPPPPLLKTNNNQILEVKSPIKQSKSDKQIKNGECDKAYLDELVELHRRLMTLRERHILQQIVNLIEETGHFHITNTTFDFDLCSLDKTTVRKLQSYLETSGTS
Glyco luc inh: blocks N-linked glycosylation in D54 reporter cells | D54 ERlucT glycosylation luciferase reporter, 24 h; percent of 100 nM tunicamycin response | reporter increase, % at 12.5 µM | 360,000 compounds, 0.23% hits;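 active means mean luciferase reporter signal, scaled so untreated is 0 and the glycosylation-blocking control 100, at or above a set limit in every replicate; inconclusive means mean reaches the limit but not every replicate does; inactive means mean below the limit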;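 further: luciferase carries N-glycosylation sites so blocking glycosylation raises the light; 0% = median of neutral control wells and 100% = median of 100 nM tunicamycin wells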
FN deposit inh: fibronectin deposition inhibition; AH1F fibroblasts, Alexa488-fibronectin deposition fluorescence, overnight; inhibition, % at 12.6 µM; 350,000 compounds, 0.086% hits; AID 743247;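 active means mean inhibition across replicates of 30% or more, regardless of how many single replicates reach that level; inconclusive means mean under 30% yet at least half of replicates reach 30%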;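 further: positive control wells lacked labelled fibronectin entirely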
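Material: AH1F fibroblasts assembling fluorescent fibronectin matrix; amount: 10000 AH1F cells/well; medium: DMEM, 2% serum; reagent: Alexa488-fibronectin, 24 nM final in well; dosing: single compound dose, delivered by pin transfer; incubation: 1 h adhesion, overnight exposure; detection: fluorescence after three HBSS washes, excitation 485 nm, emission 525 nm; measure: fibronectin deposition inhibition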
RAD52 anneal inh: RAD52 (human) annealing inhibition; recombinant RAD52 DNA annealing, FRET fluorescence; inhibition, % at 18.7 µM; P43351; AID 651710; 360,000 compounds, 0.46% hits;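 active means every replicate showing at least 50% inhibition; inconclusive means mean inhibition at least 50% but not in every replicate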
DNA binder FP: binds DNA, flagging false RAD52 inhibitor hits; shares compounds with RAD52 anneal inh; Salmon sperm DNA/acridine orange FP displacement, DNA binding; AC50, µM; 1,000 compounds, 8% hits;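 active means fitted half-maximal concentration for signal loss at or below twice the highest dose tested, in every separate run, actives reach about 64 µM in these data; inconclusive means runs disagree, or flat partial signal loss, or poor fit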
Starred values were filed as active, the others as inactive; i = inactive; ? = inconclusive; . = no result shown.

SMILES	NSD2 HMT inh	RAD54 branch	AF4-AF9 inh	Glyco luc inh	FN deposit inh	RAD52 anneal inh	DNA binder FP
Cc1ccc(NCCN(C)C)c2c(=O)c3cc(O)ccc3sc12	-1.1	.	39.2*	62.5*	14.9	84.2*	11.9µM*
O=C(NCC1CCCO1)c1nnc(Cc2ccc(F)cc2)o1 (centres undefined)	.	2.6	1.4	-1.7	-1.5	53.3*	i
C[C@H]1CN([C@@H](C)CO)C(=O)Cc2cc(N(C)C)ccc2O[C@H]1CN(C)Cc1ccc(C(F)(F)F)cc1	.	9.1	.	.	.	.	.
Cc1cc(N2CCN(C)CC2)nc2ccc(NC(=S)N3CCCCC3)cc12	3.5	43.0	20.8	-2.0	2.5	71.2*	i
CCN1/C(=C/c2cccc[n+]2C)Sc2ccc(OC)cc21	17.1	46.0	1.8	-0.7	-5.8	37.8	.
Cc1ccccc1N=Nc1ccc(O)c2ncccc12	-1.2	13.1	2.2	-14.6	-1.5	-2.8	.
C[C@H](CO)N1C[C@H](C)[C@@H](CN(C)Cc2ccncc2)Oc2ncc(C#Cc3ccccn3)cc2C1=O	.	-10.4	-1.6	.	-0.9	-98.3	.
COc1cccc2sc(N(CCCN(C)C)C(=O)c3ccc(S(=O)(=O)N4CCc5ccccc5C4)cc3)nc12	-0.3	16.7	28.7*	0.4	.	70.0*	i
CCN(CC)CCNC(=O)C(=O)Nc1cc2c3c(c1)CC(=O)N3CCC2	24.8	-4.8	-5.5	-1.3	0.6	55.0*	i
C[C@H]1CN([C@@H](C)CO)C(=O)c2cc(NC(=O)Nc3ccc4c(c3)OCO4)ccc2O[C@H]1CN(C)CC1CCCCC1	.	1.6	4.4	.	.	9.7	.
CO[C@@H]1CN(C)C(=O)c2cc(NC(=O)Nc3cc(Cl)cc(Cl)c3)ccc2OC[C@@H](C)NC[C@@H]1C	.	.	.	.	-21.5	.	.
OC(CNCCc1ccc(Cl)cc1)COc1ccc2ccccc2c1 (centres undefined)	-5.4	-5.4	0.4	-1.0	-13.6	53.3*	i
COc1ccc2nc(C)cc(Nc3ccc(N4CCN(C)CC4)cc3)c2c1	13.0	97.6*	14.7	66.6*	16.1	99.8*	42.3µM*
O=C(C[C@@H]1CC[C@H](NC(=O)Nc2ccc(F)cc2)[C@@H](CO)O1)NCCN1CCCC1	.	5.7	-3.5	.	-5.0	-5.6	.
CN(C)CCCn1c(SCC(=O)N2c3ccccc3Sc3ccccc32)nc2ccccc2c1=O	9.3	5.7	?	-12.5	-2.3	69.0*	i
COc1ccccc1CNc1nc(NCc2ccc(NC(C)=O)cc2)c2sccc2n1	-2.4	3.7	-5.9	-1.4	-17.7	50.8*	i
CCCCCCCC[n+]1cccc(C(=O)N(CC)CC)c1	-0.2	.	-1.5	1.9	3.1	3.0	.
COc1cc2c3cc1Oc1cc(ccc1O)C[C@@H]1c4c(cc(OC)c(O)c4Oc4ccc(cc4)C[C@@H]3N(C)CC2)CC[N+]1(C)C	8.8	.	.	.	.	.	.
O=c1cc(NCCO)c2ccccc2o1	-4.1	0.0	.	1.5	.	.	.
CN(CCCCCCCCCCN(C)C(=O)Oc1cccc([N+](C)(C)C)c1)C(=O)Oc1cccc([N+](C)(C)C)c1	.	-4.6	16.2	1.0	-2.9	51.6*	i
Cn1c(=O)c(NC2CCCCC2)c2c3c(cccc31)C(=O)c1ccccc1-2	-24.8	.	-30.0	-8.5	-13.8	i	.
COC(=O)c1cccc(Nc2c3c(nc4ccccc24)CCC3)c1	0.4	23.5	-5.6	22.4	9.5	25.6	.
CCc1cc(C(=O)Nc2cc(Cl)ccc2N2CCN(C)CC2)sc1C	-0.5	.	-26.4	-5.0	-2.1	3.7	.
COc1cc2c(cc1OC)C(c1ccccc1N)=NCC2	-0.3	25.9	.	-0.4	6.9	61.3*	i
